# From paper PMC5616206 (Toxicology Reports, 2016)
# “Also recorded” adds a separate entry of the source.
# What was measured:
# [1] = In vitro metabolism by rat liver microsomes; type: in vitro ADME, Sprague-Dawley rat; conditions: S807 incubation, relative to S807 at time = 0
# [2] = In vitro metabolism by human liver microsomes; type: in vitro ADME; conditions: S807 incubation, relative to S807 at time = 0
# [3] = Pharmacokinetics of S807 in rats, single iv or oral dose; type: in vivo, Sprague-Dawley rats; conditions: for AUC(0-t) / Cmax / Tmax / Vd / half-life / clearance / bioavailability: Sprague-Dawley, rat, plasma; for clearance: CL (clearance), iv 1 mg/kg bw; for AUClast Ratio / Cmax Ratio: vs 20 mg/kg bw dose
# Method in brief: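 Sprague-Dawley rats, 4/sex, received a 1 mg/kg bw IV bolus in 20% PEG400/10% ethanol/2% DMSO/68% saline. Sampling was via jugular cannula at pre-dose and 2 min to 8 h. Oral groups (4/sex/group) were gavaged once with 20, 50 or 200 mg/kg bw in 1% methylcellulose and sampled from 15 min to 24 h. Plasma was assayed for parent and metabolites.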
# [4] = In vivo metabolism of S807 in rats; design: species or system Sprague-Dawley rats; conditions: male and female pooled rat plasma, 1 h post dose, 200 mg/kg bw oral
# [5] = system: S. typhimurium strains TA98, TA100, TA1535, TA1537 and E. coli strain WP2 uvrA; assay: Bacterial reverse mutation test; type: cell-based; conditions: 21–5000 μg/plate, plate incorporation and pre-incubation, ±S9
# Method in brief: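 The assay followed OECD Guideline 471 and used S. typhimurium TA98, TA100, TA1535 and TA1537 and E. coli WP2 uvrA. It was run with and without S9 from livers of Aroclor 1254-treated Sprague-Dawley rats. One compound was tested at 21–5000 μg/plate by plate incorporation and pre-incubation. The other was tested at 50–5000 μg/plate in an initial toxicity-mutation test and a confirmatory mutation test.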
# [6] = system: Chinese hamster ovary cells (CHO-WBL); assay: In vitro chromosome aberration test, CHO-WBL cells; type: cell-based
# [7] = system: Male Swiss albino (CD-1) mice, bone marrow PCEs; assay: In vivo micronucleus assay in mice, S807
# Method in brief: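 Swiss Albino (CD-1) mice received a single intraperitoneal injection of the test compound as a DMSO solution (132 mg/mL). Range finding used 3/sex/group at 500, 1000 or 2000 mg/kg bw, then added groups at 800 (3/sex) and 700 (3 males). The definitive phase used 175, 350 and 700 mg/kg bw, 21 animals/group. Readouts were bone-marrow mnPCE incidence and PCE/total erythrocyte ratio versus vehicle. Cyclophosphamide was the positive control.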
# [8] = system: Sprague-Dawley Rats; assay: 21-day dose-range finding toxicity study on S807; type: in vivo, Crl:CD(SD)IGS BR rats; conditions: 50, 100, 200 mg/kg bw/day food ad-mix, 21 days
# Method in brief: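 Dose-range finder for the 90-day study. Crl:CD(SD)IGS BR rats, 5/sex/group, received the test compound continuously in the diet at 50, 100 or 200 mg/kg bw/day for 21 days. One group of 5/sex served as control and received the vehicle diet.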
# [9] = system: Sprague-Dawley Rats; assay: 13-week subchronic toxicity study on S807; type: in vivo, Crl:CD(SD)IGS BR rats; conditions: 2, 10, 20 mg/kg bw/day food ad-mix, 13 weeks
# Method in brief: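 Crl:CD(SD)IGS BR rats, 20/sex/group, were given the test compound in the diet at 0 (control), 2, 10 or 20 mg/kg bw/day for 93 consecutive days.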
# [10] = Dietary exposure estimates; design: species or system human
# [11] = oral gavage 20 mg/kg bw, female
# [12] = oral gavage 50 mg/kg bw, female
# [13] = oral gavage 200 mg/kg bw, female
smiles,measurement,setting,value
"CCCC(CCC)NC(=O)c1ccc2c(c1)OCO2 [S807, N-(heptan-4-yl)benzo[d][1,3]dioxole-5-carboxamide]",% MS (EIC) Peak Area,[1]; 10 min,70.0%
same,% MS (EIC) Peak Area,[1]; 20 min,34.0%
same,% MS (EIC) Peak Area,[2]; 10 min,89.4%
same,% MS (EIC) Peak Area,[2]; 20 min,80.8%
same,% MS (EIC) Peak Area,[2]; 60 min,65.0%
same,AUC(0-t),"[3]; female, iv, 1 mg/kg",342 ± 81.4 ng·h/mL
same,Cmax,"[3]; female, iv, 1 mg/kg",949 ± 222 ng/mL
same,Tmax,"[3]; female, iv, 1 mg/kg",0.033 h
same,Vd,"[3]; female, iv, 1 mg/kg",5.61 L/kg
same,half-life,"[3]; female, iv, 1 mg/kg",3.02 ± 0.92 h
same,clearance,"[3]; female, iv, 1 mg/kg, female rat",47.2 mL/min/kg
same,AUC(0-t),"[3]; female, po, 20 mg/kg",166 ± 72.2 ng·h/mL
same,Cmax,"[3]; female, po, 20 mg/kg",187 ± 87.6 ng/mL
same,Tmax,"[3]; female, po, 20 mg/kg",0.25 h
same,bioavailability,"[3]; female, po, 20 mg/kg",2.43%
same,half-life,"[3]; female, po, 20 mg/kg",1.07 ± 0.67 h
same,AUC(0-t),"[3]; female, po, 50 mg/kg",1410 ± 1020 ng·h/mL
same,Cmax,"[3]; female, po, 50 mg/kg",529 ± 379 ng/mL
same,Tmax,"[3]; female, po, 50 mg/kg",1 h
same,bioavailability,"[3]; female, po, 50 mg/kg",8.25%
same,half-life,"[3]; female, po, 50 mg/kg",1.17 ± 0.16 h
same,AUC(0-t),"[3]; female, po, 200 mg/kg",108000 ± 27900 ng·h/mL
same,Cmax,"[3]; female, po, 200 mg/kg",9150 ± 2410 ng/mL
same,Tmax,"[3]; female, po, 200 mg/kg",3 h
same,bioavailability,"[3]; female, po, 200 mg/kg",158%
same,half-life,"[3]; female, po, 200 mg/kg",2.62 ± 0.2 h
same,CL as % of hepatic blood flow,"[3]; iv, females",85.5%
same,CL as % of hepatic blood flow,"[3]; iv, males",55.6%
same,AUC(0-t),"[3]; male, iv, 1 mg/kg",491 ± 33.3 ng·h/mL
same,Cmax,"[3]; male, iv, 1 mg/kg",1110 ± 237 ng/mL
same,Tmax,"[3]; male, iv, 1 mg/kg",0.033 h
same,Vd,"[3]; male, iv, 1 mg/kg",4.63 L/kg
same,half-life,"[3]; male, iv, 1 mg/kg",3.02 ± 0.24 h
same,clearance,"[3]; male, iv, 1 mg/kg, male rat",30.7 mL/min/kg
same,AUC(0-t),"[3]; male, po, 20 mg/kg",182 ± 70.5 ng·h/mL
same,Cmax,"[3]; male, po, 20 mg/kg",174 ± 95.1 ng/mL
same,Tmax,"[3]; male, po, 20 mg/kg",0.313 h
same,bioavailability,"[3]; male, po, 20 mg/kg",1.85%
same,half-life,"[3]; male, po, 20 mg/kg",1.14 ± 0.35 h
same,AUC(0-t),"[3]; male, po, 50 mg/kg",4890 ± 4960 ng·h/mL
same,Cmax,"[3]; male, po, 50 mg/kg",1270 ± 1170 ng/mL
same,Tmax,"[3]; male, po, 50 mg/kg",1.5 h
same,bioavailability,"[3]; male, po, 50 mg/kg",19.9%
same,half-life,"[3]; male, po, 50 mg/kg",1.83 ± 0.61 h
same,AUC(0-t),"[3]; male, po, 200 mg/kg",101000 ± 19500 ng·h/mL
same,Cmax,"[3]; male, po, 200 mg/kg",10500 ± 937 ng/mL
same,Tmax,"[3]; male, po, 200 mg/kg",4 h
same,bioavailability,"[3]; male, po, 200 mg/kg",103%
same,half-life,"[3]; male, po, 200 mg/kg",2.49 ± 0.07 h
same,AUClast Ratio,[3]; [11],1
same,Cmax Ratio,[3]; [11],1
same,AUClast Ratio,"[3]; oral gavage 20 mg/kg bw, male",1
same,Cmax Ratio,"[3]; oral gavage 20 mg/kg bw, male",1
same,AUClast Ratio,[3]; [12],8.49
same,Cmax Ratio,[3]; [12],2.83
same,AUClast Ratio,"[3]; oral gavage 50 mg/kg bw, male",26.9
same,Cmax Ratio,"[3]; oral gavage 50 mg/kg bw, male",7.30
same,AUClast Ratio,[3]; [13],651
same,Cmax Ratio,[3]; [13],48.9
same,AUClast Ratio,"[3]; oral gavage 200 mg/kg bw, male",555
same,Cmax Ratio,"[3]; oral gavage 200 mg/kg bw, male",60.3
same,MS (EIC) Peak Area,[4],"29,000,000 cps"
same,"Reverse mutation (in vitro), Result",[5],not mutagenic; also recorded: Negative
same,"Chromosome aberration (in vitro), Result","[6]; 21–5000 μg/mL, 3 h −S9, 3 h +S9, 18 h −S9",did not induce chromosomal aberrations; also recorded: Negative
same,test article concentration with precipitate in the cell cultures,[6]; all conditions,≥ 62 µg/mL
same,"Micronucleus formation (in vivo), Result","[7]; 175, 350, 700 mg/kg bw (ip)",neither clastogenic nor aneugenic; also recorded: Negative
same,dose groups with deaths within 48 h of treatment,"[7]; range finding, ip",≥ 800 mg/kg bw
same,Findings,[8],Lower bw gain in females at 200 mg/kg bw/day; increased liver weight in females at 100 and 200 mg/kg bw/day; histomorphological changes in livers of both male and females at all doses
same,NOEL,[8],< 50 mg/kg bw/day
same,Findings,[9],No test-article related findings
same,NOEL,[9],20 mg/kg bw/day
same,NOEL as times the estimated dietary exposure (mTAMDI),[10]; NOEL 20 mg/kg bw/day,2560 times
same,"margin of safety, NOEL vs estimated use",[10]; NOEL 20 mg/kg bw/day vs 4.9 μg/kg bw/day,> 4000 fold
